Results reported in ChEMBL document CHEMBL3045883, “Antifungal effects of different organic extracts from Melia azedarach L. on phytopathogenic fungi and their isolated active components” (J Agric Food Chem, 2003).
In brackets after ≈: the same amount, converted by molar mass.

Experiments:
Fusarium verticillioides [1] = experiment: Antifungal activity against Fusarium verticillioides assessed as growth inhibition after 48 hr by inverted light microscopic analysis; type: functional, organism-based
Procedure, shortened: (§1)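 Broth microdilution: F. verticillioides conidia, 4 days old, from a monosporic culture, in glucose-mineral salts medium at 1 × 10^5 conidia/mL. Pure compounds in DMSO added to wells in duplicate ([…]; final DMSO 2–4%). Controls were spore wells with or without DMSO. Percent growth (0–100) scored visually by inverted light microscope, always by the same operator. IC50 derived by Probit analysis.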

Fusarium verticillioides [2] = experiment: Antifungal activity against Fusarium verticillioides assessed as growth inhibition at 0.2 mg/mL after 48 hr by inverted light microscopic analysis; type: functional; conditions: read-out: GI; procedure, shortened: as §1
Fusarium verticillioides [3] = experiment: Fungistatic activity against Fusarium verticillioides after 48 hr by broth microdilution method; type: functional; procedure, shortened: as §1
Fusarium verticillioides [4] = experiment: Antifungal activity against Fusarium verticillioides assessed as growth inhibition at 0.4 mg/mL after 48 hr by inverted light microscopic analysis; type: functional; conditions: read-out: GI; procedure, shortened: as §1
Fusarium verticillioides [5] = experiment: Antifungal activity against Fusarium verticillioides assessed as growth inhibition at 0.8 mg/mL after 48 hr by inverted light microscopic analysis; type: functional; conditions: read-out: GI; procedure, shortened: as §1
Fusarium verticillioides [6] = experiment: Antifungal activity against Fusarium verticillioides assessed as growth inhibition at 0.6 mg/mL after 48 hr by inverted light microscopic analysis; type: functional; conditions: read-out: GI; procedure, shortened: as §1

MIC (Fusarium verticillioides [3])	Compound	IC50 (Fusarium verticillioides [1])	growth inhibition (GI) (Fusarium verticillioides [1])	inhibition of growth at 200 µg/mL (Fusarium verticillioides [2])	inhibition of growth at 400 µg/mL (Fusarium verticillioides [4])	inhibition of growth at 800 µg/mL (Fusarium verticillioides [5])	inhibition of growth at 600 µg/mL (Fusarium verticillioides [6])
600 µg/mL (≈ 3940 µM)	COc1cc(C=O)ccc1O [VANILLIN]	300 µg/mL (≈ 1970 µM)	Dose-dependent effect	20%	65%	–	–
1000 µg/mL (≈ 2790 µM)	COc1cc(C2OCC3C(c4ccc(O)c(OC)c4)OCC23)ccc1O (racemic) [(+/-)-PINORESINOL]	760 µg/mL (≈ 2120 µM)	Dose-dependent effect	–	–	40%	20%
400 µg/mL (≈ 2240 µM)	COc1cc(/C=C/C=O)ccc1O [CONIFERYL ALDEHYDE]	240 µg/mL (≈ 1350 µM)	Dose-dependent effect	20%	–	–	–
